Screens (PubChem)
OX1R antag-1 = human HCRTR1 antagonism | CHO/OX1R cells, Fluo-8 calcium fluorescence, orexin A | inhibition, % at 5 µM | 0.43% of 330,000 active;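 active = inhibition above its plate's threshold, mean inhibition of all tested compounds on the plate plus 3 SD, cut at about 37% in these data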;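 note: 0% = orexin A challenge wells and 100% = SB-334867-A antagonist wells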
CHO parental Ca = signal in parental CHO cells, OX1R antagonist counter-screen | parental CHO-K1, ATP-induced calcium, Fluo-8 fluorescence | inhibition, % at 5.6 µM | 0.63% of 330,000 active | AID 463079;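 active = inhibition above that plate's mean sample inhibition plus 3 SD, cut at about 26% in these data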;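 note: 0% = ATP-challenged DMSO wells and 100% = DMSO wells without ATP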
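Test system: untransfected parental CHO cell line. Compound: one dose, 5.6 µM nominal. Detection: intracellular calcium via Fluo-8 no-wash fluorescent dye. Measure: % inhibition. Benchmarks: ATP-challenged DMSO wells low, unchallenged DMSO wells high.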
TAAR1 antagonist = human TAAR1 antagonism; 1.5% of 360,000 active; CHO RD-HGA16 TAAR1, Fluo-8 calcium fluorescence, antagonist; inhibition, % at 3 µM;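 active = inhibition above a per-plate cutoff, the mean inhibition of test compounds on that plate plus 3 SD, cut at about 49% in these data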;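 note: 0% = DMSO plus EC80 beta-PEA response and 100% = DMSO alone without agonist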
Target sequence (Q96RJ0 whole entry, looked up): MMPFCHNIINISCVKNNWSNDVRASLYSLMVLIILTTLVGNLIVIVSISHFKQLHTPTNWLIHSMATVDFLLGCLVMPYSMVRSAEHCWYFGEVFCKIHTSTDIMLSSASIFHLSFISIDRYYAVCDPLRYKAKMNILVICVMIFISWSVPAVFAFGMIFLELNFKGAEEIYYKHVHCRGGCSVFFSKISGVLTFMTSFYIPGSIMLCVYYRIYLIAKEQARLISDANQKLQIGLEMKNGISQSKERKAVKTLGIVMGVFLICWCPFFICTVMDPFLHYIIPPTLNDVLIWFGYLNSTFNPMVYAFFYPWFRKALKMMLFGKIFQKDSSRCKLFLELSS
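Test system: hTAAR1-expressing CHO RD-HGA16 cells, Gα16-coupled; Probe or stimulus: EC80 β-phenethylamine stimulus; Compound dosing: single nominal final test compound concentration of 3 µM; Timing: 140 s kinetic read after compound, 140 s after agonist; Signal: Fluo-8 calcium-sensitive fluorescence; Measure: % inhibition of agonist calcium response; Controls: DMSO and EC80 PEA controls.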
TAAR1 ag = agonists of human TAAR1; Q96RJ0; CHO RD-HGA16 TAAR1, Fluo-8 calcium fluorescence; vehicle wells 0%, saturating PEA agonist 100%; activation, % at 3 µM; 0.99% of 360,000 active; AID 624467;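 active = activation above the mean activation of all test compounds in the run plus 3 SD, cut at about 38% in these data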
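Benchmarks: low control DMSO, high control PEA (EC100); System: CHO RD-HGA16 cells carrying human TAAR1 plus Gα16; Detection: Fluo-8 fluorescence, 5 s baseline then 140 s kinetic read; Schedule: 17-24 h plating, Fluo-8 75 min 37 °C, 30 min RT; Read-out basis: % activation from peak over basal fluorescence ratio, DMSO-to-PEA scaled.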
OX1R antag-2 = blocks the human orexin 1 receptor. OX1R-expressing cells, FRET antagonist read-out. inhibition, % at 6.6 µM. 1.8% of 330,000 active. AID 485270; in the data active = inhibition mostly above about 38%, no sharp cut-off; inactive = mostly below about 40%;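 note: 0% = agonist challenge alone and 100% = reference antagonist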
TAAR1 ag conf = human TAAR1 agonism, confirmed; activation, % at 3 µM; shares compounds with TAAR1 ag; 82% of 2,400 active; AID 651783; CHO RD-HGA16 TAAR1, Fluo-8 calcium fluorescence; scaled: DMSO 0%, maximal phenethylamine 100%;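 active = activation above a cutoff set at the run's mean compound activation plus 3 SD, cut at about 39% in these data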
Ga16 ag counter = nonselective agonist in parental cells, TAAR1 agonist counter-screen; AID 651787; 50% of 2,400 active; shares compounds with TAAR1 ag; CHO-Ga16 parental, Fluo-8 calcium fluorescence; normalized to maximal ATP response, DMSO zero; activation, % at 3 µM;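 active = activation above the run cutoff, the mean activation over all tested wells plus 3 SD, cut at about 12% in these data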;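 note: 0% = DMSO wells and 100% = maximal ATP response on the peak over basal ratio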
TAAR1 desens = human TAAR1 agonist that also desensitizes the receptor; shares compounds with TAAR1 ag; CHO RD-HGA16 hTAAR1, Fluo-8 calcium, beta-PEA response inhibition; inhibition, % at 3 µM; 46% of 2,400 active; AID 651951;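 active = inhibition above the run cutoff, the mean inhibition of all test compounds plus 3 SD, cut at about 49% in these data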;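 note: beta-PEA stimulus applied at its EC80; loss of beta-PEA calcium signal after compound pretreatment read as receptor desensitization; 0% = DMSO with beta-PEA at EC80 and 100% = DMSO alone without agonist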
Ga16 nonsel ant = nonselective Ga16 antagonism, counter-screen; shares compounds with TAAR1 ag; CHO-Ga16 ATP-induced calcium, Fluo-8 fluorescence; inhibition, % at 3 µM; 39% of 2,400 active;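 active = inhibition above the plate's mean compound inhibition plus 3 SD, computed per plate, cut at about 22% in these data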;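 note: 0% = EC80 ATP with DMSO and 100% = DMSO wells without ATP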
* hit, by the source's call. A selection: hits, their analogues and other compounds. The true share with any hit is near 4%.

Screening COC(=O)Cc1ccc(NC(=O)c2ccc3c(c2)C(=O)N(CC2CCCO2)C3=O)cc1 (stereo not given) returned OX1R antag-1 -26, CHO parental Ca -8, TAAR1 antagonist -2, TAAR1 ag 9 and OX1R antag-2 21.
Screening OCCNC(=S)Nc1cccc(Cl)c1Cl returned OX1R antag-1 -1, CHO parental Ca 4, TAAR1 antagonist -7, TAAR1 ag 20 and OX1R antag-2 7.
Cc1nc2ccc(NC(=O)c3cccc(S(=O)(=O)N(C)c4ccccc4)c3)cc2s1 was read as OX1R antag-1 5, CHO parental Ca 15 and OX1R antag-2 56.
`CC1(c2ccc(OC(F)F)cc2)NC(=O)N(CC(=O)Nc2ccc(Cl)cc2F)C1=O` (stereo not given) gave OX1R antag-1 18, CHO parental Ca 22, TAAR1 antagonist 55*, TAAR1 ag 96*, OX1R antag-2 11, TAAR1 ag conf 91*, Ga16 ag counter 47*, TAAR1 desens 53* and Ga16 nonsel ant 43*.
For CN1C(=O)[C@@]2(C3=C(CCCC3=O)OC3=C2C(=O)OC2(CCCCC2)C3)c2ccccc21 the results were TAAR1 antagonist -7 and TAAR1 ag 1.
CCc1nc2ccc(C(=O)Nc3ccc(OC)c(OC)c3)cn2c1N(C)CCC(C)C was read as TAAR1 antagonist 6, TAAR1 ag 82*, TAAR1 ag conf 99*, Ga16 ag counter 68*, TAAR1 desens 38 and Ga16 nonsel ant 9.
COc1cc(C(c2nnnn2C2CCCC2)N2CCc3ccccc3C2)ccc1O (stereo not given) was read as OX1R antag-1 -4, CHO parental Ca -14, TAAR1 antagonist 100*, TAAR1 ag 85*, OX1R antag-2 10, TAAR1 ag conf 91*, Ga16 ag counter 0, TAAR1 desens 97* and Ga16 nonsel ant 7.
`NC(Cc1ccc(F)cc1)c1csc(Nc2cc(Oc3ccccc3)ncn2)n1` (stereo not given) gave TAAR1 antagonist 44, TAAR1 ag 71*, TAAR1 ag conf 85*, Ga16 ag counter 36*, TAAR1 desens 61* and Ga16 nonsel ant 43*.
For O=C(NCCc1ccccc1)C(=O)NCC1OCCN1S(=O)(=O)c1ccc2c(c1)OCCO2 (stereo not given) the results were OX1R antag-1 5, CHO parental Ca -9, TAAR1 antagonist 33, TAAR1 ag 58*, OX1R antag-2 30, TAAR1 ag conf 77*, Ga16 ag counter 6, TAAR1 desens 58* and Ga16 nonsel ant 21.
`CCOc1ccc(-c2c(C(=O)N/N=C/c3ccccc3)nnn2-c2nonc2N)cc1` gave OX1R antag-1 -16, CHO parental Ca -13, TAAR1 antagonist -15, TAAR1 ag 51*, OX1R antag-2 15, TAAR1 ag conf 43*, Ga16 ag counter 30*, TAAR1 desens 13 and Ga16 nonsel ant 15.
`O=c1[nH]c(-c2ccccc2)cnc1-c1ccccc1` gave OX1R antag-1 1, CHO parental Ca -4, TAAR1 antagonist -8, TAAR1 ag 0 and OX1R antag-2 19.
Cc1cc(C)cc(NC(=O)c2ccc([N+](=O)[O-])o2)c1 was read as TAAR1 antagonist 7 and TAAR1 ag 5.
Screening ClC(Cl)(c1nnnn1-c1ccccc1)c1nnnn1-c1ccccc1 returned OX1R antag-1 63*, CHO parental Ca 93*, TAAR1 antagonist 38, TAAR1 ag 58*, OX1R antag-2 21, TAAR1 ag conf 52*, Ga16 ag counter 24*, TAAR1 desens 36 and Ga16 nonsel ant 29*.
Nc1[nH]c(C(=O)c2ccccc2)c(-c2ccc3c(c2)OCO3)c1C(=O)NCCc1c[nH]c2ccccc12 was read as TAAR1 antagonist 15 and TAAR1 ag 6.
For Nc1nc(Nc2cccc(F)c2)nc2ccccc12 the results were OX1R antag-1 3, CHO parental Ca -9, TAAR1 antagonist 82*, TAAR1 ag 98*, OX1R antag-2 57*, TAAR1 ag conf 91*, Ga16 ag counter 5, TAAR1 desens 94* and Ga16 nonsel ant 6.
For CCN1CCc2c(sc(NC(=O)Nc3ccc(Cl)c(Cl)c3)c2C(N)=O)C1 the results were OX1R antag-1 99*, CHO parental Ca 94*, TAAR1 antagonist 102*, TAAR1 ag 178*, OX1R antag-2 24, TAAR1 ag conf 164*, Ga16 ag counter 177*, TAAR1 desens 90* and Ga16 nonsel ant 88*.
For Cc1ccc(C)c2[nH]c(=O)c(C(c3nnnn3Cc3ccco3)N3CCc4ccccc4C3)cc12 (stereo not given) the results were OX1R antag-1 -15, CHO parental Ca -16, TAAR1 antagonist 45, TAAR1 ag 52*, OX1R antag-2 45, TAAR1 ag conf 58*, Ga16 ag counter 3, TAAR1 desens 7 and Ga16 nonsel ant 5.
Screening CC(=O)N1CCN(c2nc(C)nc3sc4c(c23)CCC(C)C4)CC1 (stereo not given) returned OX1R antag-1 -10, CHO parental Ca -9, TAAR1 antagonist -1, TAAR1 ag 4 and OX1R antag-2 4.
COc1ccc(N(C)C(=O)C2CCCN2S(=O)(=O)c2cccc3nsnc23)c(OC)c1 (stereo not given) was read as OX1R antag-1 -14, CHO parental Ca -1 and OX1R antag-2 28.
`COc1ccc(NC(=O)COC(=O)/C=C/c2cccs2)c(OC)c1` gave OX1R antag-1 -10, CHO parental Ca -24, TAAR1 antagonist -9, TAAR1 ag 1 and OX1R antag-2 4.
`CCCOc1ccc(C(=O)NNC(=S)NC(=O)c2ccco2)cc1` gave OX1R antag-1 86*, CHO parental Ca 70*, TAAR1 antagonist 105*, TAAR1 ag 156*, OX1R antag-2 19, TAAR1 ag conf 147*, Ga16 ag counter 119*, TAAR1 desens 104* and Ga16 nonsel ant 72*.
